Reference: ChEMBL document CHEMBL2331216, “Synthesis and biological activities of a new class of heat shock protein 90 inhibitors, designed by energy-based pharmacophore virtual screening” (J Med Chem, 2013)
Activity calls are given as the source filed them.

Columns and labels:
Heat shock protein HSP90 [1] = target: T1, Heat shock protein HSP90 (Homo sapiens, UniProt P07900+P08238); test: Inhibition of biotinylated geldanamycin binding to human recombinant Hsp90 ATP binding domain after 60 mins by fluorescence assay; type: protein assay
[2] = Antiproliferative activity against human melanoma cells after 48 hrs by sulforhodamine B assay; type: functional; details: Melanoma cell
Procedure, shortened: (§1)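 Compounds run through the NCI DTP screen on its full human tumour cell line panels. Those that passed the selection criteria were tested twice in the five-dose concentration format. The MG_MID for each experiment is the arithmetic mean over all cell lines tested.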

[3] = Antiproliferative activity against human leukemia cells after 48 hrs by sulforhodamine B assay; type: functional; details: Leukemia cell; procedure, shortened: as §1
[4] = Antiproliferative activity against human breast cancer cells after 48 hrs by sulforhodamine B assay; type: functional; details: Cancer cell lines; procedure, shortened: as §1
[5] = Antiproliferative activity against human CNS cancer cells after 48 hrs by sulforhodamine B assay; type: functional; details: Cancer cell lines; procedure, shortened: as §1
[6] = Antiproliferative activity against human colon cancer cells after 48 hrs by sulforhodamine B assay; type: functional; details: Cancer cell lines; procedure, shortened: as §1
[7] = Antiproliferative activity against human non-small cell lung cancer cells after 48 hrs by sulforhodamine B assay; type: functional; details: Cancer cell lines; procedure, shortened: as §1
[8] = Antiproliferative activity against human ovarian cancer cells after 48 hrs by sulforhodamine B assay; type: functional; details: Cancer cell lines; procedure, shortened: as §1
[9] = Antiproliferative activity against human renal cancer cells after 48 hrs by sulforhodamine B assay; type: functional; details: Cancer cell lines; procedure, shortened: as §1
[10] = Antiproliferative activity against human prostate cancer cells after 48 hrs by sulforhodamine B assay; type: functional; details: Cancer cell lines; procedure, shortened: as §1
SF-295 = test: Antiproliferative activity against human SF295 cells after 48 hrs by sulforhodamine B assay; type: functional; details: SF-295, 48 h; procedure, shortened: as §1
NCI-H522 = test: Antiproliferative activity against human NCI-H522 cells after 48 hrs by sulforhodamine B assay; type: functional; details: NCI-H522, 48 h; procedure, shortened: as §1
MCF7 [11] = test: Cell cycle arrest in human MCF7 cells assessed as decrease in S phase cells at 0.548 uM after 48 hrs by propidium iodide staining-based FACS flow cytometric analysis; type: functional
Procedure, shortened: (§2)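 Cells were collected and DNA stained with propidium iodide. Flow cytometry gave the cell cycle phase distribution against untreated controls. Values are mean ± SD of three independent experiments.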

MCF7 [12] = test: Cell cycle arrest in human MCF7 cells assessed as decrease in G0/G1 phase cells at 0.548 uM after 48 hrs by propidium iodide staining-based FACS flow cytometric analysis; type: functional; procedure, shortened: as §2
MCF7 [13] = test: Cell cycle arrest in human MCF7 cells assessed as decrease in G2/M phase cells at 0.548 uM after 48 hrs by propidium iodide staining-based FACS flow cytometric analysis; type: functional; procedure, shortened: as §2
MCF7 [14] = test: Cell cycle arrest in human MCF7 cells assessed as accumulation at sub G0/G1 phase at 0.548 uM after 48 hrs by propidium iodide staining-based FACS flow cytometric analysis; type: functional; procedure, shortened: as §2
MCF7 [15] = test: Cell cycle arrest in human MCF7 cells assessed as decrease in S phase cells at 0.548 uM after 24 hrs by propidium iodide staining-based FACS flow cytometric analysis (reference value: 11 %); type: functional; design: scale not given: the % may be the effect or the level left; procedure, shortened: as §2
MCF7 [16] = test: Cell cycle arrest in human MCF7 cells assessed as decrease in G0/G1 phase cells at 0.548 uM after 24 hrs by propidium iodide staining-based FACS flow cytometric analysis (reference value: 65 %); type: functional; design: scale not given: the % may be the effect or the level left; procedure, shortened: as §2
MCF7 [17] = test: Cell cycle arrest in human MCF7 cells assessed as increase in G2/M phase cells at 0.548 uM after 24 hrs by propidium iodide staining-based FACS flow cytometric analysis (reference value: 24 %); type: functional; procedure, shortened: as §2
Heat shock protein HSP90 [18] = target: T1, Heat shock protein HSP90; test: Inhibition of Hsp90 in human MCF7 cells assessed as decrease in Cdk4 level at 0.5 to 2 fold GI50 after 24 hrs by Western blotting analysis; type: cell-based
Procedure, shortened: (§3)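 Total cellular extracts were analysed by Western blot for Cdk4, c-Raf, ErbB2 and Hsp72, with β-actin as the loading control.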

Heat shock protein HSP90 [19] = target: T1, Heat shock protein HSP90; test: Inhibition of Hsp90 in human MCF7 cells assessed as decrease in cRAF level at 0.5 to 2 fold GI50 after 24 hrs by Western blotting analysis; type: cell-based; procedure, shortened: as §3
Heat shock protein HSP90 [20] = target: T1, Heat shock protein HSP90; test: Inhibition of Hsp90 in human MCF7 cells assessed as decrease in ErbB2 level at 0.5 to 2 fold GI50 after 24 hrs by Western blotting analysis; type: cell-based; procedure, shortened: as §3
Heat shock protein HSP90 [21] = target: T1, Heat shock protein HSP90; test: Inhibition of Hsp90 in human MCF7 cells assessed as decrease in Cdk4 level after 24 hrs by Western blotting analysis; type: cell-based; procedure, shortened: as §3
Heat shock protein HSP90 [22] = target: T1, Heat shock protein HSP90; test: Inhibition of Hsp90 in human MCF7 cells assessed as decrease in cRAF level after 24 hrs by Western blotting analysis; type: cell-based; procedure, shortened: as §3
Heat shock protein HSP90 [23] = target: T1, Heat shock protein HSP90; test: Inhibition of Hsp90 in human MCF7 cells assessed as decrease in ErbB2 level after 24 hrs by Western blotting analysis; type: cell-based; procedure, shortened: as §3
Heat shock protein HSP90 [24] = target: T1, Heat shock protein HSP90; test: Inhibition of Hsp90 in human MCF7 cells assessed as upregulation of Hsp72 at 0.5 to 2 fold GI50 after 24 hrs by Western blotting analysis; type: cell-based; procedure, shortened: as §3
MCF7 [25] = test: Antitumor activity in human MCF7 cells assessed as induction of necrosis after 24 hrs by LDH assay; type: functional, cell-based
MCF7 [26] = test: Cell cycle arrest in human MCF7 cells assessed as accumulation at G2/M phase after 24 hrs by propidium iodide staining-based FACS flow cytometric analysis; type: functional; procedure, shortened: as §2

SMILES	EC50 (Heat shock protein HSP90 [1]) [nM]	GI50 [2] [nM]	GI50 [3] [nM]	GI50 [4] [nM]	GI50 [5] [nM]	GI50 [6] [nM]	GI50 [7] [nM]	GI50 [8] [nM]	GI50 [9] [nM]	GI50 [10] [nM]	further results
COc1ccc(-c2cc(-c3cccc(NS(C)(=O)=O)c3)nc(N)c2C#N)cc1OC	867	–	–	–	–	–	–	–	–	–	–
CCN(CC)c1ccc(-c2cc(-c3cccc(NS(C)(=O)=O)c3)nc(N)c2C#N)cc1	783	–	–	–	–	–	–	–	–	–	–
COc1ccc(-c2cc(-c3cccc(NS(C)(=O)=O)c3)nc(N)c2C#N)cc1	541	80	100	140	80	100	130	220	130	130	–
COc1cccc(-c2cc(-c3cccc(NS(C)(=O)=O)c3)nc(N)c2C#N)c1	> 10000	–	–	–	–	–	–	–	–	–	–
CS(=O)(=O)Nc1cccc(-c2cc(-c3ccc(O)cc3)c(C#N)c(N)n2)c1	> 10000	–	–	–	–	–	–	–	–	–	–
CS(=O)(=O)Nc1cccc(-c2cc(-c3ccccc3Cl)c(C#N)c(N)n2)c1	950	660	580	460	510	550	1100	980	660	780	–
CS(=O)(=O)Nc1cccc(-c2cc(-c3ccccc3Br)c(C#N)c(N)n2)c1	> 10000	–	–	–	–	–	–	–	–	–	–
COc1ccccc1-c1cc(-c2cccc(NS(C)(=O)=O)c2)nc(N)c1C#N	634	–	–	–	–	–	–	–	–	–	–
CS(=O)(=O)Nc1cccc(-c2cc(-c3cccc(F)c3)c(C#N)c(N)n2)c1	> 10000	–	–	–	–	–	–	–	–	–	–
CN(C)c1ccc(-c2cc(-c3cccc(NS(C)(=O)=O)c3)nc(N)c2C#N)cc1	371	60	40	100	40	40	60	80	50	30	–
COc1cccc(-c2cc(-c3cccc(NS(C)(=O)=O)c3)nc(N)c2C#N)c1O	252	120	140	260	160	150	250	210	290	130	GI50 (SF-295): 43 nM; GI50 (NCI-H522): 24 nM; Activity (MCF7 [11]): Active; Activity (MCF7 [12]): Active; Activity (MCF7 [13]): Active; Activity (MCF7 [14]): Active; Activity (MCF7 [15]): 7%; Activity (MCF7 [16]): 40%; Activity (MCF7 [17]): 53%; inhibition (Heat shock protein HSP90 [18]): Active; inhibition (Heat shock protein HSP90 [19]): Active; inhibition (Heat shock protein HSP90 [20]): Active; inhibition (Heat shock protein HSP90 [21]): Dose-dependent effect; inhibition (Heat shock protein HSP90 [22]): Dose-dependent effect; inhibition (Heat shock protein HSP90 [23]): Dose-dependent effect; inhibition (Heat shock protein HSP90 [24]): Active; Activity (MCF7 [25]): Active; Activity (MCF7 [26]): Dose-dependent effect
